Active and inactive are the calls of the source. The calls are words filed in the database; no cut-off is given here.
What was measured:
[1] = system: MDA-MB-468; test: Induction of apoptosis in human MDA-MB-468 cells expressing p53 R273H mutant assessed fold increase in number of Annexin-V stained cells at 6 to 12 uM incubated for 24 hrs by AnnexinV-FITC and PI staining based flow cytometry relative to control; type: functional; settings: dose 6-12 µM
Procedure, shortened: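 24 h treatment, DMSO control. Cells scraped, washed in PBS, then given fluorochrome-conjugated Annexin V for 15 min at RT in the dark, followed by PI (0.1 µg/ml) in binding buffer. Read by flow cytometry on LSRFortessa. Annexin V-positive cells expressed relative to the DMSO control.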

[2] = system: MDA-MB-231; test: Antiproliferative activity against human MDA-MB-231cells expressing p53 R280K mutant assessed as inhibition of cell growth at 10 to 50 uM incubated for 24 hrs by WST-1 assay; type: functional, cell-based; settings: dose 10-50 µM
Procedure, shortened: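 WST-1 proliferation assay. Compound diluted in DMSO so that 10 μl of stock in 1 ml of cells (40,000 cells/ml) gives the test concentration at 1% DMSO. Cells plated at 4,000/well in duplicate and incubated at 37 °C for 24 h or 72 h. Result given as % of the 1% DMSO control.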

[3] = system: MDA-MB-468; test: Antiproliferative activity against human MDA-MB-468 cells transfected with non-specific siRNA assessed as inhibition of cell growth at 5 to 25 uM measured after 24 hrs by WST-1 assay; type: functional, cell-based; settings: dose 5-25 µM
Procedure, shortened: (§1)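 MDA-MB-468 cells plated at 50-60% confluence 24 h before transfection. p53 SMARTpool or non-specific siRNA (0.430 nmol) given with Lipofectamine 2000 in Opti-MEM for 5 h, repeated after 24 h. Drug or DMSO added 72 h after the first transfection. Proliferation read by WST-1, % of DMSO control.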

[4] = system: MCF7; test: Downregulation of p53 expression in human MCF7 cells at 6 to 12 uM measured after 24 hrs by immunoblot analysis; type: functional, cell-based; settings: dose 6-12 µM
Procedure, shortened: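 24 h exposure to 6 or 12 μM, DMSO control. Lysis in Tris pH 8.0/NaCl/glycerol/NP-40/EDTA buffer with protease inhibitors. 20 µg (MDA-MB-231, MDA-MB-468) or 50 µg (MCF-7) of lysate run on 4-12% SDS-PAGE. Blot probed with p53 DO-1, GAPDH used for reprobe/loading. Triplicate experiments.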

[5] = system: Cellular tumor antigen p53 (Homo sapiens), P04637 [R273H]; test: Reactivation of transactivation function to p53 R273H mutant in human MDA-MB-468 cells assessed as ATM activation by measuring increase in phosphorylation of ATM at serine 1981 residue at 6 uM measured after 24 hrs by immunoblot analysis; type: cell-based; settings: filed as activator
Procedure, shortened: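 DMSO or 6 µM for 24 h. 250 µg of lysate run on 4-12% SDS-PAGE, blot probed with anti-pATM Ser1981 (1:500), then anti-mouse HRP secondary with ECL detection. GAPDH reprobe as control. Triplicate experiments.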

[6] = system: MDA-MB-468; test: Antiproliferative activity against human MDA-MB-468 cells transfected with p53 siRNA assessed as inhibition of cell growth at 5 to 25 uM measured after 24 hrs by WST-1 assay; type: functional, cell-based; settings: dose 5-25 µM; procedure, shortened: as §1

Question: Which results are given for S=C=NCCCC12CC3CC(CC(C3)C1)C2?
Answer: fold change (FC) [1]: 2; Activity [2]: Dose-Dependent Effect; Activity [3]: Active; inhibition [4]: inactive; Activity [5]: Active; Activity [6]: inactive

From ChEMBL document CHEMBL5038582, “Adamantyl Isothiocyanates as Mutant p53 Rescuing Agents and Their Structure-Activity Relationships” (J Med Chem, 2021)
